Assay results taken from ChEMBL document CHEMBL1933064, “Synthesis and evaluation of potential inhibitors of human and Escherichia coli histidine triad nucleotide binding proteins” (Bioorg Med Chem Lett, 2012).
The source made the active and inactive calls. No cut-off for these calls is given here.

Tests used:
[1] = system: Escherichia coli; experiment: Inhibition of HinT in Escherichia coli BW25113 assessed as impaired growth at 100 uM after 40 hrs in presence of D,L-alanine as sole carbon source
[2] = Non-competitive inhibition of Escherichia coli HinT using tryptamine 5'-adenosine phosphoramidate as substrate compound pre-incubated for 30 secs prior substrate addition measured for 2 mins by Dixon plot analysis
Procedure, shortened: (§1)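 Phosphoramidase assay on fluorogenic tryptamine 5'-adenosine phosphoramidate (TpAd), ecHinT or hHint1 enzyme. Enzyme pre-incubated with inhibitor 30 s at 25 °C, then substrate added. Hydrolysis followed as fluorescence rise (excitation 280 nm, emission 360 nm) over 2 min. HEPES buffer pH 7.2, 25 °C; Ki derived from rates versus concentration.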

[3] = system: Escherichia coli; experiment: Growth inhibition of Escherichia coli BW25113 at 100 uM after 40 hrs in presence of glucose as sole carbon source; type: functional, organism-based
[4] = biological target: Adenosine 5'-monophosphoramidase HINT1 (Homo sapiens, UniProt P49773); experiment: Non-competitive inhibition of human HinT1 using tryptamine 5'-adenosine phosphoramidate as substrate compound pre-incubated for 30 secs prior substrate addition measured for 2 mins by Dixon plot analysis; procedure, shortened: as §1

Compound	inhibition [1]	Ki [2]	growth inhibition (GI) [3]	Ki [4]
Cc1cn([C@H]2C[C@H](N)[C@@H](COC(=O)NCCc3c[nH]c4ccccc34)O2)c(=O)[nH]c1=O	Active	122 µM	inactive	139 µM
Nc1ncnc2c1ncn2[C@@H]1O[C@H](COC(=O)NCCc2c[nH]c3ccccc23)[C@@H](O)[C@H]1O	Active	73 µM	inactive	103 µM
Nc1nc2c(ncn2[C@@H]2O[C@H](COC(=O)NCCc3c[nH]c4ccccc34)[C@@H](O)[C@H]2O)c(=O)[nH]1	Active	42 µM	inactive	34 µM
Nc1ncnc2c1ncn2[C@@H]1O[C@H](COC(=O)CCCc2c[nH]c3ccccc23)[C@@H](O)[C@H]1O	–	393 µM	–	457 µM
Cc1cn([C@H]2C[C@H](N=[N+]=[N-])[C@@H](COC(=O)NCCc3c[nH]c4ccccc34)O2)c(=O)[nH]c1=O	–	565 µM	–	715 µM
Nc1ncnc2c1ncn2[C@@H]1O[C@H](COC(=O)CCc2c[nH]c3ccccc23)[C@@H](O)[C@H]1O	–	375 µM	–	400 µM
